As a reminder, the IC50 is the concentration needed to halve the response being measured.

Consider 29 compounds from ChEMBL document CHEMBL1140993, “Design, synthesis and preliminary evaluation of novel pyrrolidine derivatives as matrix metalloproteinase inhibitors” (Eur J Med Chem, 2008).

Test [1] concerns the target 72 kDa type IV collagenase (Homo sapiens, UniProt P08253). Put plainly: Inhibition of MMP2 by microtiter plate fluorimetric assay. In outline: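 Substrate was succinylated gelatin, in 50 mM sodium borate buffer, pH 8.5. Compound and enzyme were preincubated 30 min at 37 °C, then incubated another 60 min at 37 °C after substrate addition. Controls were a 100% group without compound and a blank with enzyme only.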

The target in another test is Aminopeptidase N (Homo sapiens, UniProt P15144). Put plainly: Inhibition of aminopeptidase N by microtiter plate fluorimetric assay. The settings on record: in the assay text read “spectrophotometric” for “fluorimetric”. Summed up:
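Substrate was L-leucine p-nitroanilide, in 50 mM sodium phosphate buffer, pH 7.2. Enzyme and compound were preincubated 30 min at 37 °C, then incubated 60 min at 37 °C with substrate. OD405 was read. Inhibition % = [OD(100%) − OD(compound)]/[OD(100%) − OD(blank)] × 100, where 100% has no compound and blank has enzyme only.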

Sequence of Aminopeptidase N (P15144 whole entry): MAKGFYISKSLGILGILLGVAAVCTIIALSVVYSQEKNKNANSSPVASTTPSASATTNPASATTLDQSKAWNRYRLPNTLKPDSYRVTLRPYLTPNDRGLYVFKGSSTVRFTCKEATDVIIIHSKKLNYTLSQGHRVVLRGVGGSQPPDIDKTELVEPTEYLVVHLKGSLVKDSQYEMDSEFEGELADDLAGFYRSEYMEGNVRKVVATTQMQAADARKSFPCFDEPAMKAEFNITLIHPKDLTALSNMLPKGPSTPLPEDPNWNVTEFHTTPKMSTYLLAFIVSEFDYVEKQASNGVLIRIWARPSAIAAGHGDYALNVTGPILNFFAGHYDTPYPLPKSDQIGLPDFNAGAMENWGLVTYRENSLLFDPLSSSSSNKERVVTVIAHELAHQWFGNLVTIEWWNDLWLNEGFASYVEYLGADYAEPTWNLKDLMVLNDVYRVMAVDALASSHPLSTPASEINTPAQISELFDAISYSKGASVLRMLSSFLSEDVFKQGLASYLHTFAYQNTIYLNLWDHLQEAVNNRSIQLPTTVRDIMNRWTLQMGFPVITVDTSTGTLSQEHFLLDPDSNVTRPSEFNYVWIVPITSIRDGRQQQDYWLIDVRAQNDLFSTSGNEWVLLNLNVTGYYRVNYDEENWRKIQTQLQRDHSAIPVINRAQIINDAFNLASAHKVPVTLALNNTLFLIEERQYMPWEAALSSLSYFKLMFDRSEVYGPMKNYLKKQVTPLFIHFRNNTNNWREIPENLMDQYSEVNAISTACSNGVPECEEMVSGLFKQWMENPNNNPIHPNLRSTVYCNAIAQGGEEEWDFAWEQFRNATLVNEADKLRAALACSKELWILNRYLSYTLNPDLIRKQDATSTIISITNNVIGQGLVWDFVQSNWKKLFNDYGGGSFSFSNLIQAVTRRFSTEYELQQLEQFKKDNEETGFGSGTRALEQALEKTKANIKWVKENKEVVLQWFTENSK
Sequence of 72 kDa type IV collagenase (P08253 whole entry): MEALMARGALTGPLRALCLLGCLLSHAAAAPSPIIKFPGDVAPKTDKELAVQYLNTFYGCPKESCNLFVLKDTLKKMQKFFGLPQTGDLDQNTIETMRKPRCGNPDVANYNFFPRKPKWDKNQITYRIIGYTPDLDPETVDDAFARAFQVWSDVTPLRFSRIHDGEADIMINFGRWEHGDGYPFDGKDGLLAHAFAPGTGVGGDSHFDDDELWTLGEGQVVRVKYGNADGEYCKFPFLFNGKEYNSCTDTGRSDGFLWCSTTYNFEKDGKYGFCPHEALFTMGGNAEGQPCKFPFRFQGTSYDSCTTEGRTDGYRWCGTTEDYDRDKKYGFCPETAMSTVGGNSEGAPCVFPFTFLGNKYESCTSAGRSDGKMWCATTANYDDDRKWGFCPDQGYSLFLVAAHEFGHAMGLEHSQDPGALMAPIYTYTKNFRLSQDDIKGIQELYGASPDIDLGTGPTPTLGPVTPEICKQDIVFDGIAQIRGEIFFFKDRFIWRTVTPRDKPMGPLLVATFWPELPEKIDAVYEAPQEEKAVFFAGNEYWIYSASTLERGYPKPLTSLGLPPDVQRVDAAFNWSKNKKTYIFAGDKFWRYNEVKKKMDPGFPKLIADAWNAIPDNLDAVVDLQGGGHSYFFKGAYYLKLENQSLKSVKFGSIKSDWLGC

As to `COC(=O)[C@@H]1C[C@H](NC(=O)c2ccc([N+](=O)[O-])cc2)CN1C(C)=O`, the values for the IC50 (in test [1]; at Aminopeptidase N) were 5.2 µM and 72.3 µM, respectively.

As for `COC(=O)[C@@H]1C[C@H](NC(=O)/C=C/c2ccc(OC)c(OC)c2)CN1C(C)=O`, the IC50 in test [1] is 0.8 µM; on Aminopeptidase N, 162 µM.

Take `COc1cc(C(=O)N[C@H]2C[C@@H](C(=O)O)N(C(C)=O)C2)cc(OC)c1OC`: the results for the IC50 (in test [1]; against Aminopeptidase N) were 0.016 µM and 51.4 µM, respectively.

Consider `CC(=O)N1C[C@@H](NC(=O)/C=C/c2ccccc2)C[C@H]1C(=O)NO`, for which the IC50 amounted to 0.004 µM in test [1] and 56.1 µM against Aminopeptidase N.

In the case of `COC(=O)[C@@H]1C[C@H](NC(=O)c2cccnc2)CN1C(=O)/C=C/c1ccc(OC)c(OC)c1`, the IC50 in test [1] is 3 µM; against Aminopeptidase N it was 137 µM.

Take `COC(=O)[C@@H]1C[C@H](NC(=O)c2cc(OC)c(OC)c(OC)c2)CN1C(C)=O`: the figures for the IC50 (in test [1]; at Aminopeptidase N) were 0.1 µM and 98.4 µM, respectively.

Take `COC(=O)[C@@H]1C[C@H](NC(=O)/C=C/c2ccccc2)CN1C(=O)CCc1ccc(OC)c(OC)c1`: the IC50 in test [1] is 1.6 µM; against Aminopeptidase N, 233 µM.

On to `COC(=O)[C@@H]1C[C@H](NC(=O)c2ccc(Cl)cc2)CN1C(C)=O`, for which the figures for the IC50 (in test [1]; against Aminopeptidase N) were 4.2 µM and 122 µM, respectively.

On to `COC(=O)[C@@H]1C[C@@H](O)CN1C(C)=O`, for which the results for the IC50 (in test [1]; at Aminopeptidase N) were 2 µM and 38.6 µM, respectively.

As to `COC(=O)[C@@H]1C[C@H](N=[N+]=[N-])CN1C(=O)/C=C/c1ccc(OC)c(OC)c1`, the concentration for half-maximal inhibition (IC50) in test [1] is 3.4 µM; against Aminopeptidase N, 71.3 µM.

Regarding `COC(=O)[C@@H]1C[C@H](N)CN1C(=O)CCc1ccc(OC)c(OC)c1`, the figures for the IC50 (in test [1]; at Aminopeptidase N) were 2.1 µM and 68.4 µM, respectively.

For the compound `COC(=O)[C@@H]1C[C@@H](O)CN1C(=O)/C=C/c1ccc(OC)c(OC)c1`, the IC50 in test [1] is 2.9 µM; at Aminopeptidase N, 81.8 µM.

For the compound `COc1ccc(CCC(=O)N2C[C@@H](NC(=O)c3cccnc3)C[C@H]2C(=O)NO)cc1OC`, the IC50 in test [1] is 0.012 µM; against Aminopeptidase N it was 62.2 µM.

As to `COc1cc(C(=O)N[C@H]2C[C@@H](C(=O)NO)N(C(C)=O)C2)cc(OC)c1OC`, the IC50 came out at 0.001 µM in test [1] and 33.5 µM at Aminopeptidase N.

On to `COC(=O)[C@@H]1C[C@H](NC(=O)c2cnccn2)CN1C(C)=O`, for which the results for the IC50 (in test [1]; on Aminopeptidase N) were 2.1 µM and 82.6 µM, respectively.

With `COC(=O)[C@@H]1C[C@@H](OS(C)(=O)=O)CN1C(=O)/C=C/c1ccc(OC)c(OC)c1`, the concentration for half-maximal inhibition (IC50) in test [1] was 1.1 µM; against Aminopeptidase N, 46.6 µM.

Take `COc1ccc(CCC(=O)N2C[C@@H](NC(=O)/C=C/c3ccccc3)C[C@H]2C(=O)NO)cc1OC`: the IC50 turned out to be 0.011 µM in test [1] and 96.6 µM against Aminopeptidase N.

With `COC(=O)[C@@H]1C[C@H](NC(=O)c2ccncc2)CN1C(C)=O`, the results for the IC50 (in test [1]; against Aminopeptidase N) were 2.2 µM and 74.8 µM, respectively.

As to `COC(=O)[C@@H]1C[C@H](NC(=O)c2cccnc2)CN1C(=O)CCc1ccc(OC)c(OC)c1`, the results for the IC50 (in test [1]; at Aminopeptidase N) were 2.2 µM and 196 µM, respectively.

For `COC(=O)[C@@H]1C[C@H](NC(=O)c2cccnc2)CN1C(C)=O`, the IC50 in test [1] amounted to 1 µM; at Aminopeptidase N it was 78.4 µM.

On to `COC(=O)[C@@H]1C[C@H](N)CN1C(C)=O`, for which the IC50 in test [1] was determined as 1.5 µM; on Aminopeptidase N, 24.1 µM.

For `COC(=O)[C@@H]1C[C@H](N=[N+]=[N-])CN1C(C)=O`, the figures for the IC50 (in test [1]; at Aminopeptidase N) were 2.6 µM and 73.7 µM, respectively.

With `COC(=O)[C@@H]1C[C@H](N)CN1C(=O)/C=C/c1ccc(OC)c(OC)c1`, on Aminopeptidase N, the IC50 was found to be 70.6 µM. This counts as double-digit micromolar.

As to `CC(=O)N1C[C@@H](NC(=O)c2cccnc2)C[C@H]1C(=O)NO`, the IC50 was found to be 0.005 µM in test [1] and 29.8 µM on Aminopeptidase N.

Turning to `COC(=O)[C@@H]1C[C@H](NC(=O)c2ccccc2)CN1C(C)=O`, the values for the IC50 (in test [1]; against Aminopeptidase N) were 2.7 µM and 123 µM, respectively.

On to `COC(=O)[C@@H]1C[C@H](NC(=O)c2ccc(Br)cc2)CN1C(C)=O`, for which the values for the IC50 (in test [1]; against Aminopeptidase N) were 6.1 µM and 149 µM, respectively.

Consider `COC(=O)[C@@H]1C[C@@H](OS(=O)(=O)c2ccc(C)cc2)CN1C(C)=O`, for which the IC50 was 0.3 µM in test [1] and 30.4 µM on Aminopeptidase N.

Consider `COC(=O)CNC(=O)[C@@H]1C[C@H](NC(=O)c2cc(OC)c(OC)c(OC)c2)CN1C(C)=O`, for which the IC50 in test [1] was 0.109 µM; at Aminopeptidase N, 121 µM.

With `COC(=O)[C@@H]1C[C@H](NC(=O)/C=C/c2ccccc2)CN1C(C)=O`, the IC50 is 0.1 µM in test [1] and 135 µM on Aminopeptidase N.
